Source: ChEMBL document CHEMBL2406965, “Optimization of N-benzoylindazole derivatives as inhibitors of human neutrophil elastase” (J Med Chem, 2013)
Active and inactive are the calls of the source. The calls are words filed in the database; no cut-off is given here.

How the values were obtained:
[1] = molecular target: T1, Plasma kallikrein (Homo sapiens, UniProt P03952); assay: Inhibition of human plasma kallikrein using benzyloxycarbonyl-Phe-Arg-7-amino-4-methylcoumarin as substrate at 50 uM by fluorescence microplate reader analysis
[2] = Half life in phosphate buffer at pH 7.3; format: physicochemical
[3] = molecular target: Cathepsin D (Homo sapiens) (UniProt P07339); assay: Inhibition of human spleen cathepsin D using MOCAc-Gly-Lys-Pro-Ile-Leu-Phe-Phe-Arg-Leu-Lys (Dnp)-D-Arg-NH2 as substrate at 50 uM by fluorescence microplate reader analysis
Outline: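 Cathepsin D from human spleen, 0.1 U/mL, in 0.1 M sodium acetate pH 5.0 with 5 μM MOCAc peptide substrate, 25 °C. Highest compound concentration tested 50 μM.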

[4] = molecular target: T2, Neutrophil elastase (Homo sapiens) (UniProt P08246); assay: Inhibition of human neutrophil elastase using N-methylsuccinyl-Ala-Ala-Pro-Val-7-amino-4-methylcoumarin as substrate at 5 uM after 4 hrs by fluorescence microplate reader analysis
T2 sequence (whole entry): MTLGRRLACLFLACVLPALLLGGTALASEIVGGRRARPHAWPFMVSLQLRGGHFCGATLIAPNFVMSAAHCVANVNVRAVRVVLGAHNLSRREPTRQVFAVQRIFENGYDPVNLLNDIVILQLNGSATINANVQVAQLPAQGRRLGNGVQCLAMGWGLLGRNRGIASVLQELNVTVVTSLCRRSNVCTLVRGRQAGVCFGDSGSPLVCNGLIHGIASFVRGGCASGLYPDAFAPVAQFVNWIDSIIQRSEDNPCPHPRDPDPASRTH

[5] = molecular target: Prothrombin (Homo sapiens, UniProt P00734); assay: Inhibition of human plasma thrombin using benzonyl-Phe-Val-Arg-7-amino-4-methylcoumarin as substrate by fluorescence microplate reader analysis
[6] = molecular target: T3, Urokinase-type plasminogen activator (Homo sapiens, UniProt P00749); assay: Inhibition of human urokinase using benzyloxycarbonyl-Gly-Gly-Arg-7-amino-4-methylcoumarin as substrate by fluorescence microplate reader analysis
[7] = molecular target: T4, Neutrophil elastase (Homo sapiens, UniProt P08246); assay: Inhibition of human neutrophil elastase using N-methylsuccinyl-Ala-Ala-Pro-Val-7-amino-4-methylcoumarin as substrate measured every 30 seconds for 10 mins by fluorescence microplate reader analysis
T4 sequence (P08246 whole entry): T2 sequence (whole entry)

[8] = molecular target: T2, Neutrophil elastase (Homo sapiens); assay: Inhibition of human neutrophil elastase using N-methylsuccinyl-Ala-Ala-Pro-Val-7-amino-4-methylcoumarin as substrate at 50 uM measured every 30 seconds for 10 mins by fluorescence microplate reader analysis
[9] = molecular target: Chymotrypsinogen B (Homo sapiens, UniProt P17538); assay: Inhibition of human pancreatic chymotrypsin using Suc-Ala-Ala-Pro-7-amino-4-methylcoumarin as substrate by fluorescence microplate reader analysis
[10] = molecular target: T2, Neutrophil elastase (Homo sapiens); assay: Reversible inhibition of human neutrophil elastase using N-methylsuccinyl-Ala-Ala-Pro-Val-7-amino-4-methylcoumarin as substrate at 5 uM after 1 to 2 hrs by fluorescence microplate reader analysis
[11] = molecular target: T1, Plasma kallikrein; assay: Inhibition of human plasma kallikrein using benzyloxycarbonyl-Phe-Arg-7-amino-4-methylcoumarin as substrate by fluorescence microplate reader analysis
[12] = molecular target: T2, Neutrophil elastase (Homo sapiens); assay: Inhibition of human neutrophil elastase using N-methylsuccinyl-Ala-Ala-Pro-Val-7-amino-4-methylcoumarin as substrate at 5 uM after 5 hrs by fluorescence microplate reader analysis
[13] = molecular target: T3, Urokinase-type plasminogen activator; assay: Inhibition of human urokinase using benzyloxycarbonyl-Gly-Gly-Arg-7-amino-4-methylcoumarin as substrate at 50 uM by fluorescence microplate reader analysis
[14] = molecular target: T2, Neutrophil elastase (Homo sapiens); assay: Competitive inhibition of human neutrophil elastase using N-methylsuccinyl-Ala-Ala-Pro-Val-7-amino-4-methylcoumarin as substrate by Lineweaver-Burk plot analysis

Chain of Chymotrypsinogen B (P17538 34-164 limits assumed, other chains not shown): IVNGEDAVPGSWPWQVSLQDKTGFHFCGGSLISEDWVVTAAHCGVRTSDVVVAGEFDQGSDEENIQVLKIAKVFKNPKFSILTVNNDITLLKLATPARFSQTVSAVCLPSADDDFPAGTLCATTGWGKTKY
Chain of Chymotrypsinogen B (P17538 167-263 limits assumed, other chains not shown): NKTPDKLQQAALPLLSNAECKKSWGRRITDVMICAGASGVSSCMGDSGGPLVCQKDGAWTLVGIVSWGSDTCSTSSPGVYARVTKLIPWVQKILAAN
T1 sequence (P03952 20-390 limits assumed): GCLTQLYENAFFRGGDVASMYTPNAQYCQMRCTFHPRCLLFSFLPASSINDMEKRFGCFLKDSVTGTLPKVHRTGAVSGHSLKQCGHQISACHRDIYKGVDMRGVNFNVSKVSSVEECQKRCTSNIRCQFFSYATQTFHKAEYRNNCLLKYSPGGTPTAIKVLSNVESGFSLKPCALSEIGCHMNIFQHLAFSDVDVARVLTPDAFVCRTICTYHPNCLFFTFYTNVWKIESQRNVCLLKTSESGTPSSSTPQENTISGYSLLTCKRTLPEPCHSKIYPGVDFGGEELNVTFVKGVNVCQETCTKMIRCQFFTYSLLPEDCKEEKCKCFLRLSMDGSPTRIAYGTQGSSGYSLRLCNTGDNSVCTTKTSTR
T1 sequence (P03952 391-638 limits assumed): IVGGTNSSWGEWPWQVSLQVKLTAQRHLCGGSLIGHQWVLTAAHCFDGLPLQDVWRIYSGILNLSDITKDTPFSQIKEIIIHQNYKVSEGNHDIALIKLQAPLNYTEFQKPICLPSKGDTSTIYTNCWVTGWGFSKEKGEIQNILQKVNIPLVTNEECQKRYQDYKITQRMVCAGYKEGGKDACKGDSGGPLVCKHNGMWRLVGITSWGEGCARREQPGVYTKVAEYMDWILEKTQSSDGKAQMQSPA
Chain of Cathepsin D (Homo sapiens) (P07339 65-162 limits assumed): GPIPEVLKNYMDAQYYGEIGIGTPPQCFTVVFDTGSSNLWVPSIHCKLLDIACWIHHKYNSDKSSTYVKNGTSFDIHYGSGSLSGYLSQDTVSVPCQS
Chain of Cathepsin D (Homo sapiens) (P07339 169-412 limits assumed): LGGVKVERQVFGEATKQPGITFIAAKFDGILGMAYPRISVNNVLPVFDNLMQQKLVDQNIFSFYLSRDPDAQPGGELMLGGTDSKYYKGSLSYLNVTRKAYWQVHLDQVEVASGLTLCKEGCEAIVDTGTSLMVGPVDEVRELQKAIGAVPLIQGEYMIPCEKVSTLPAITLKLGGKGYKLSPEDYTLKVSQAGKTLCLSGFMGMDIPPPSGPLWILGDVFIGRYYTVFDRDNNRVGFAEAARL

Row | inhibition [1] | IC50 [5] [nM] | IC50 [6] [nM] | IC50 [7] [nM] | IC50 [9] [nM] | Structure (SMILES) | other results
1 | inactive | 310 | 13700 | 30 |  | CCOC(=O)c1nn(C(=O)c2cccc(C)c2)c2ccc(NC(C)=O)cc12 | t1/2 [2]: 78.8 min; inhibition [3]: inactive; inhibition [4]: Active
2 |  |  |  | 140 |  | CCOC(=O)c1nn(C(=O)c2cccc(C)c2)c2ccc(OC)cc12 | 
3 |  |  |  |  |  | COC(=O)c1nn(C(=O)c2cccc(C)c2)c2c([N+](=O)[O-])cccc12 | inhibition [8]: inactive
4 |  |  |  | 50 |  | COC(=O)c1nn(C(=O)c2ccsc2)c2ccc([N+](=O)[O-])cc12 | 
5 | inactive | 1900 | 6600 |  | 66 | Cc1cccc(C(=O)n2nc(C#N)c3ccccc32)c1 | 
6 |  |  |  | 260 |  | CCOC(=O)c1nn(C(=O)c2ccsc2)c2ccc(Br)cc12 | 
7 |  |  |  | 40 |  | N#Cc1nn(C(=O)c2ccccc2)c2ccccc12 | 
8 | inactive |  |  |  |  | COC(=O)c1nn(C(=O)c2cccc(OC)c2)c2ccc(Br)cc12 | 
9 | inactive | 640 | 310 | 20 | 38 | COC(=O)c1nn(C(=O)c2cccc(C)c2)c2cc([N+](=O)[O-])ccc12 | t1/2 [2]: 41.5 min; inhibition [3]: inactive
10 |  | 830 | 620 | 30 | 31 | COC(=O)c1nn(C(=O)c2ccccc2)c2ccc([N+](=O)[O-])cc12 | inhibition [10]: Active; t1/2 [2]: 37.9 min; inhibition [3]: inactive; IC50 [11]: 11.2 µM
11 | inactive | 480 | 1500 |  | 40 | CCOC(=O)c1nn(C(=O)c2cccc(C)c2)c2ccc([N+](=O)[O-])cc12 | 
12 |  |  |  | 20 |  | CCOC(=O)c1nn(C(=O)c2ccccc2)c2ccc([N+](=O)[O-])cc12 | 
13 | inactive | 370 | 25300 | 30 | 46 | CCOC(=O)c1nn(C(=O)c2ccsc2)c2ccc([N+](=O)[O-])cc12 | inhibition [10]: Active; t1/2 [2]: 32.8 min; inhibition [3]: inactive
14 |  |  |  | 110 |  | CCOC(=O)c1nn(C(=O)c2cccc(C)c2)c2ccc(OC(F)(F)F)cc12 | 
15 |  |  |  | 140 |  | CCOC(=O)c1nn(C(=O)c2cccc(C)c2)c2ccc(N(C)C)cc12 | 
16 |  |  |  | 160 |  | COC(=O)c1nn(C(=O)c2ccsc2)c2ccc(Br)cc12 | 
17 | inactive | 160 |  | 12 | 370 | CCOC(=O)c1nn(C(=O)c2cccc(C)c2)c2ccc(NC(=O)C3CC3)cc12 | inhibition [12]: Active; inhibition [13]: inactive; inhibition [14]: Active; t1/2 [2]: 51.7 min; inhibition [3]: inactive
18 | inactive | 1100 | 440 |  |  | COC(=O)c1nn(C(=O)c2cccc(C)c2)c2ccc([N+](=O)[O-])cc12 | t1/2 [2]: 47.8 min; inhibition [3]: inactive; inhibition [4]: Active
19 |  |  |  | 50 |  | CCCC(=O)Nc1ccc2c(c1)c(C(=O)OCC)nn2C(=O)c1cccc(C)c1 | 
20 | inactive |  |  | 80 |  | COC(=O)c1nn(C(=O)c2cccc(C)c2)c2ccc(Br)cc12 | 
21 |  |  |  | 80 |  | CCOC(=O)c1nn(C(=O)c2ccccc2)c2ccc(OC)cc12 | 
22 | inactive | 82 | 480 |  | 21 | CCOC(=O)c1nn(C(=O)c2cccc(OC)c2)c2ccc([N+](=O)[O-])cc12 | 
23 | inactive | 39 | 14800 |  | 140 | CCOC(=O)c1nn(C(=O)c2cccc(C)c2)c2ccc(NC(=O)CC)cc12 | 
